ChEMBL document CHEMBL4393661, “PRODRUGS FOR NITROREDUCTASE BASED CANCER THERAPY- 2: Novel amide/Ntr combinations targeting PC3 cancer cells” (Eur J Med Chem, 2019)

Tests used:
Putative nitroreductase [1] = target: T1, Putative nitroreductase (Staphylococcus saprophyticus subsp. saprophyticus (strain ATCC 15305 / DSM20229 / NCIMB 8711 / NCTC 7292 / S-41), UniProt Q4A0P1); experiment: Prodrug conversion assessed Staphylococcus saprophyticus nitroreductase expressed in Escherichia coli-mediated (4-aminophenyl)(piperidin-1-yl)methanone metabolite formation by measuring retention time in presence of FDH cofactor regeneration system at 100 uM by HPLC analysis; assay type: ADME
T1 sequence (Q4A0P1 whole entry): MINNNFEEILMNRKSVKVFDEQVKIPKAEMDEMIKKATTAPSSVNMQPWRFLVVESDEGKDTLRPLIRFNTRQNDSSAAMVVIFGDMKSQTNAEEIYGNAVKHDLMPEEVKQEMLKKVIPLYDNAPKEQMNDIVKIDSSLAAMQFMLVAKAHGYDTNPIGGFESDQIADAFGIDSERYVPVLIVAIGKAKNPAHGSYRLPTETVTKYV
How it was run: (§1)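 This was a coupled regeneration reaction: 100 µM substrate in Tris/Cl pH 7.5 with 5–15% DMSO, plus 100 µM NADH, 10 µM NAD+, 0.1 mg/mL BSA, 200 µM sodium formate, 30 µg/mL Ssap-NtrB and 30 µg/mL Candida methylica FDH, at 25 °C. Aliquots were taken over time, quenched 1:1 with cold acetonitrile and analysed by C18 HPLC using program II (20→80→20% ACN). Peak areas were read at 254 and 340 nm.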

Putative nitroreductase [2] = target: T1, Putative nitroreductase; experiment: Prodrug conversion assessed Staphylococcus saprophyticus nitroreductase expressed in Escherichia coli-mediated PP (4-(hydroxyamino)phenyl)(piperidin-1-yl)methanone metabolite formation by measuring retention time in presence of FDH cofactor regeneration system at 100 uM by HPLC analysis; assay type: ADME; how it was run: as §1
Putative nitroreductase [3] = target: T1, Putative nitroreductase; experiment: Prodrug conversion assessed Staphylococcus saprophyticus nitroreductase expressed in Escherichia coli-mediated PP (4-(hydroxyamino)phenyl)(piperidin-1-yl)methanone metabolite formation by measuring retention time of metabolite at 100 uM incubated for 15 mins by HPLC analysis; assay type: ADME; conditions: 0.25 h
How it was run: (§2)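 Recombinant Ssap-NtrB, Ni-column purified, was used at 2.5 µg/mL. Substrate at 100 µM was reacted with 200 µM NADH in 25 mM Tris/Cl pH 7.5 with 10% DMSO at 25 °C for 15 min. The reaction was stopped 1:1 with cold acetonitrile and run on C18 RP-HPLC at 1 mL/min with a 20–80% ACN gradient. Peaks were detected at 254 and 340 nm.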

Putative nitroreductase [4] = target: T1, Putative nitroreductase; experiment: Prodrug conversion assessed as Staphylococcus saprophyticus nitroreductase mediated P2 metabolite formation in presence of FDH cofactor regeneration system at 100 uM by HPLC analysis; assay type: ADME; conditions: isolated protein; how it was run: as §1
[5] = Cytotoxicity against human Hep3B cells assessed as cell viability at 9 to 150 uM measured after 48 hrs by MTT assay relative to control; assay type: cell-based, Hep 3B2; conditions: read-out: Activity
How it was run: (§3)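 Hep3B and HUVEC cells were grown in high-glucose medium with 10% heat-inactivated FBS and 2 mM glutamine at 37 °C in 5% CO2. Cells were seeded at 5x10^4 per well and left 24 h to attach. They were then exposed for 48 h to 150, 75, 39, 19 and 9 µM, with 1% DMSO as vehicle control. Viability was read by MTT at 550 nm as (OD sample/OD control)×100.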

[6] = Cytotoxicity against human HUVEC cells assessed as cell viability at 9 to 150 uM measured after 48 hrs by MTT assay relative to control; assay type: cell-based; conditions: read-out: Activity; how it was run: as §3
[7] = Cytotoxicity against human PC3 cells assessed as cell viability at 9 to 150 uM measured after 48 hrs by MTT assay relative to control; assay type: cell-based, PC-3; conditions: read-out: Activity
How it was run: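 They were treated for 48 h at 9, 18, 39, 78 and 150 µM, with 1% DMSO as vehicle control. Viability was read by MTT at 550 nm.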

Putative nitroreductase [8] = target: T1, Putative nitroreductase; experiment: Prodrug conversion assessed as Staphylococcus saprophyticus nitroreductase mediated P1 metabolite formation in presence of FDH cofactor regeneration system at 100 uM by HPLC analysis; assay type: ADME; conditions: isolated protein; how it was run: as §1
Putative nitroreductase [9] = target: T1, Putative nitroreductase; experiment: Substrate activity at Staphylococcus saprophyticus nitroreductase expressed in Escherichia coli assessed as retention time […] at 150 uM by HPLC analysis (0 to 5 mins at 20 % ACN, 15 to 22 min at 80% ACN, 27-32 AT 20% ACN); assay type: ADME
[10] = target: T2, Staphylococcus saprophyticus nitroreductase (Staphylococcus saprophyticus subsp. saprophyticus (strain ATCC 15305 / DSM20229 / NCIMB 8711 / NCTC 7292 / S-41), UniProt Q4A0P1); experiment: Substrate activity at Staphylococcus saprophyticus nitroreductase expressed in Escherichia coli assessed as half life […] at 150 uM by HPLC analysis (0 to 5 mins at 20 % ACN, 15 to 22 min at 80% ACN, 27-32 AT 20% ACN); assay type: ADME
T2 sequence (Q4A0P1 whole entry): T1 sequence (Q4A0P1 whole entry)

Putative nitroreductase [11] = target: T1, Putative nitroreductase; experiment: Substrate activity at Staphylococcus saprophyticus nitroreductase expressed in Escherichia coli assessed as retention time in the presence of NADPH at 150 uM by HPLC analysis (0 to 5 mins at 20% ACN, 25 to 35 min at 80% ACN, 40 to 45 min at 20% ACN); assay type: ADME
[12] = target: T2, Staphylococcus saprophyticus nitroreductase; experiment: Substrate activity at Staphylococcus saprophyticus nitroreductase expressed in Escherichia coli assessed as half life in the presence of NADPH at 150 uM by HPLC analysis (0 to 5 mins at 20% ACN, 25 to 35 min at 80% ACN, 40 to 45 min at 20% ACN); assay type: ADME
Putative nitroreductase [13] = target: T1, Putative nitroreductase; experiment: Prodrug conversion assessed as Staphylococcus saprophyticus nitroreductase mediated P3 metabolite formation in presence of FDH cofactor regeneration system at 100 uM by HPLC analysis; assay type: ADME; conditions: isolated protein; how it was run: as §1
Putative nitroreductase [14] = target: T1, Putative nitroreductase; experiment: Prodrug conversion assessed as Staphylococcus saprophyticus nitroreductase mediated P4 metabolite formation in presence of FDH cofactor regeneration system at 100 uM by HPLC analysis; assay type: ADME; conditions: isolated protein; how it was run: as §1
Putative nitroreductase [15] = target: T1, Putative nitroreductase; experiment: Prodrug conversion assessed as Staphylococcus saprophyticus nitroreductase mediated P5 metabolite formation in presence of FDH cofactor regeneration system at 100 uM by HPLC analysis; assay type: ADME; conditions: isolated protein; how it was run: as §1
Putative nitroreductase [16] = target: T1, Putative nitroreductase; experiment: Prodrug conversion assessed Staphylococcus saprophyticus nitroreductase expressed in Escherichia coli-mediated (4-(hydroxyamino)phenyl)(morpholino)methanone metabolite formation by measuring retention time of metabolite at 100 uM incubated for 15 mins by HPLC analysis; assay type: ADME; conditions: 0.25 h; how it was run: as §2

Question: For `O=C(c1ccc(NO)cc1)N1CCCCC1`, which Retention_time (Putative nitroreductase [1]) is on record?
Answer: Its Retention_time is 22.3 min.

Question: What about the Retention_time (Putative nitroreductase [2]) of the same compound?
Answer: The Retention_time was 14 min.

Question: And the Retention_time (Putative nitroreductase [3])?
Answer: Its Retention_time is 15.99 min.

Question: Which Drug metabolism (Putative nitroreductase [4]) does the source give for `CCN(C(C)=O)c1cc([N+](=O)[O-])cc([N+](=O)[O-])c1` here?
Answer: The Drug metabolism was “Metabolite_Detected”.

Question: And the viability at 48 h, up to 150 µM [5]?
Answer: The viability at 48 h, up to 150 µM was 51 to 80%.

Question: And the viability at 48 h, up to 150 µM [6]?
Answer: The viability at 48 h, up to 150 µM was over 80%.

Question: What about the viability at 48 h, up to 150 µM [7] of the same compound?
Answer: Its viability at 48 h, up to 150 µM is over 80%.

Question: And the Drug metabolism (Putative nitroreductase [8])?
Answer: Its Drug metabolism is “Metabolite_Detected”.

Question: And the Retention_time (Putative nitroreductase [9])?
Answer: Its Retention_time is 14.55 min.

Question: And the half-life [10]?
Answer: The half-life was under 1.2 min.

Question: What about the Retention_time (Putative nitroreductase [11]) of the same compound?
Answer: The Retention_time was 16.85 min.

Question: What about the half-life [12] of the same compound?
Answer: Its half-life is under 1.2 min.

Question: What about the Drug metabolism (Putative nitroreductase [13]) of the same compound?
Answer: The Drug metabolism was “Metabolite_Detected”.

Question: And the Drug metabolism (Putative nitroreductase [14])?
Answer: The Drug metabolism was “Metabolite_Detected”.

Question: What about the Drug metabolism (Putative nitroreductase [15]) of the same compound?
Answer: The Drug metabolism was “Metabolite_Detected”.

Question: Which Retention_time (Putative nitroreductase [16]) does the source give for `O=C(c1ccc(NO)cc1)N1CCOCC1` here?
Answer: The Retention_time was 11.71 min.
